Test results: ChEMBL document CHEMBL1143746, “Synthesis and biological evaluation of sulfonylhydrazone-substituted imidazo[1,2-a]pyridines as novel PI3 kinase p110alpha inhibitors” (Bioorg Med Chem, 2007)

Assays:
A-375 = assay: Inhibition of serum-induced proliferation of human A375 cells; format: functional, cell-based
Method in brief: (§1)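 Cells were grown in DMEM with 10% FBS and penicillin/streptomycin and seeded at 1 × 10⁴ per well onto pre-spotted compound. After 46 h, Alamar blue was added. Fluorescence (ex 544/em 590 nm) was read 2 h later.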

[1] = target: Phosphatidylinositol 4,5-bisphosphate 3-kinase catalytic subunit alpha isoform (Bos taurus, UniProt P32871); assay: Inhibition of GST-tagged bovine p110-alpha expressed in SF9/Baculovirus system by SPA
A549 = assay: Inhibition of serum-induced proliferation of human A549 cells; format: functional, cell-based; method in brief: as §1
MCF7 [2] = assay: Inhibition of serum-induced proliferation of human MCF7 cells; format: functional, cell-based
[3] = target: Phosphatidylinositol 4,5-bisphosphate 3-kinase catalytic subunit gamma isoform (Homo sapiens, UniProt P48736); assay: Inhibition of His-tagged human p110gamma expressed in SF9/Baculovirus system by SPA
HeLa [4] = assay: Suppression of tumor growth in human HeLa cell xenografted BALB/c nude mouse at 50 mg/kg/day, ip after 2 weeks; format: functional; settings: route intraperitoneal
Method in brief: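 Female Balb/c-nu/nu mice, five per group, received 5 × 10⁶ HeLa cells subcutaneously in the hind quarters. Once tumors reached about 100 mm³, the compound was given i.p. at 50 mg/kg daily for 2 weeks. Tumor growth was compared with vehicle, and body weight was monitored.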

MCF7 [5] = assay: Inhibition of serum-induced proliferation of human adriamycin-resistant MCF7 cells; format: functional, cell-based
HeLa [6] = assay: Inhibition of serum-induced proliferation of human HeLa cells; format: functional, cell-based; method in brief: as §1
[7] = target: Phosphatidylinositol 4-phosphate 3-kinase C2 domain-containing subunit beta (Homo sapiens, UniProt O00750); assay: Inhibition of glu-tagged PI3K C2-beta expressed in SF9/Baculovirus system by SPA
Chain of Phosphatidylinositol 4-phosphate 3-kinase C2 domain-containing subunit beta (O00750 whole entry, the tested form may be a part): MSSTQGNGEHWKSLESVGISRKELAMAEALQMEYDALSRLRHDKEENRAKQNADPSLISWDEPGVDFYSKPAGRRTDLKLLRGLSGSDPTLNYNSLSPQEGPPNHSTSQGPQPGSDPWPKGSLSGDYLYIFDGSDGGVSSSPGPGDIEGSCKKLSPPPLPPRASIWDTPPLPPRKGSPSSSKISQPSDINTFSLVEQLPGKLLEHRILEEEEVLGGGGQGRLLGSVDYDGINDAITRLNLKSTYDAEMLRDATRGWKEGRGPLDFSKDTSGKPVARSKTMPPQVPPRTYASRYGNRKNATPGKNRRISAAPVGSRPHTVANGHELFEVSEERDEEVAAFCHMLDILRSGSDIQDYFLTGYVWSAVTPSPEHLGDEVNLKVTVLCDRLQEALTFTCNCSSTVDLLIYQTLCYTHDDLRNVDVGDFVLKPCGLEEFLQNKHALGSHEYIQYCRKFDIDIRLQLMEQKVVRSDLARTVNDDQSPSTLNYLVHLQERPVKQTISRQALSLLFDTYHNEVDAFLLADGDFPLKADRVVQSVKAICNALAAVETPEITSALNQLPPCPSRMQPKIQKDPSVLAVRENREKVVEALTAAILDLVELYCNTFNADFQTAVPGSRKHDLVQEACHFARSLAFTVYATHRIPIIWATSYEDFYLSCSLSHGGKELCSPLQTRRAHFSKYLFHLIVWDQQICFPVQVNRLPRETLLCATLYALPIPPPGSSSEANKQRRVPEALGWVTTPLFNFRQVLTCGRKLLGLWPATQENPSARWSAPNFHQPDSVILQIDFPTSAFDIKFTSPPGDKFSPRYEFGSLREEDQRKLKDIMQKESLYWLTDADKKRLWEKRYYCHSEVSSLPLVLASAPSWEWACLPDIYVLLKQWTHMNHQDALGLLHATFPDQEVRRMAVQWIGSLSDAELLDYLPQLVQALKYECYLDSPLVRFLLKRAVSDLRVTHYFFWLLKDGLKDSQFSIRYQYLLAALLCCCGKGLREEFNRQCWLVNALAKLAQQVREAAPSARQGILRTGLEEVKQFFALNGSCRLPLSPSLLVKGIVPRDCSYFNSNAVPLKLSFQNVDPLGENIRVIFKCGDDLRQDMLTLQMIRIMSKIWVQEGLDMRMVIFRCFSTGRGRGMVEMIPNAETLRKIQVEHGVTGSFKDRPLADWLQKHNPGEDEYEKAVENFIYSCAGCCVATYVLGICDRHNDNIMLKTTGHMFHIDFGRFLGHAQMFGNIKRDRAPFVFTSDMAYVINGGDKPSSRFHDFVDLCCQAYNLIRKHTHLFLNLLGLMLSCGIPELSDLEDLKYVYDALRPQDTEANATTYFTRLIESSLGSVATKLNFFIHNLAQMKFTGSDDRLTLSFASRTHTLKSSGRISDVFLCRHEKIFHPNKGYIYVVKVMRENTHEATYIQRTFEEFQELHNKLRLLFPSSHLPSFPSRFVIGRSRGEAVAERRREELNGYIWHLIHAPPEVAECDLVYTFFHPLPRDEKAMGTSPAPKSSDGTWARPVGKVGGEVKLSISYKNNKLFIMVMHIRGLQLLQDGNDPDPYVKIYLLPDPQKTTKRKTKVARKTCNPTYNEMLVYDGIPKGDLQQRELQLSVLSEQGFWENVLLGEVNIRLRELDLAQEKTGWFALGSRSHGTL

Chain of Phosphatidylinositol 4,5-bisphosphate 3-kinase catalytic subunit alpha isoform (P32871 whole entry, canonical isoform): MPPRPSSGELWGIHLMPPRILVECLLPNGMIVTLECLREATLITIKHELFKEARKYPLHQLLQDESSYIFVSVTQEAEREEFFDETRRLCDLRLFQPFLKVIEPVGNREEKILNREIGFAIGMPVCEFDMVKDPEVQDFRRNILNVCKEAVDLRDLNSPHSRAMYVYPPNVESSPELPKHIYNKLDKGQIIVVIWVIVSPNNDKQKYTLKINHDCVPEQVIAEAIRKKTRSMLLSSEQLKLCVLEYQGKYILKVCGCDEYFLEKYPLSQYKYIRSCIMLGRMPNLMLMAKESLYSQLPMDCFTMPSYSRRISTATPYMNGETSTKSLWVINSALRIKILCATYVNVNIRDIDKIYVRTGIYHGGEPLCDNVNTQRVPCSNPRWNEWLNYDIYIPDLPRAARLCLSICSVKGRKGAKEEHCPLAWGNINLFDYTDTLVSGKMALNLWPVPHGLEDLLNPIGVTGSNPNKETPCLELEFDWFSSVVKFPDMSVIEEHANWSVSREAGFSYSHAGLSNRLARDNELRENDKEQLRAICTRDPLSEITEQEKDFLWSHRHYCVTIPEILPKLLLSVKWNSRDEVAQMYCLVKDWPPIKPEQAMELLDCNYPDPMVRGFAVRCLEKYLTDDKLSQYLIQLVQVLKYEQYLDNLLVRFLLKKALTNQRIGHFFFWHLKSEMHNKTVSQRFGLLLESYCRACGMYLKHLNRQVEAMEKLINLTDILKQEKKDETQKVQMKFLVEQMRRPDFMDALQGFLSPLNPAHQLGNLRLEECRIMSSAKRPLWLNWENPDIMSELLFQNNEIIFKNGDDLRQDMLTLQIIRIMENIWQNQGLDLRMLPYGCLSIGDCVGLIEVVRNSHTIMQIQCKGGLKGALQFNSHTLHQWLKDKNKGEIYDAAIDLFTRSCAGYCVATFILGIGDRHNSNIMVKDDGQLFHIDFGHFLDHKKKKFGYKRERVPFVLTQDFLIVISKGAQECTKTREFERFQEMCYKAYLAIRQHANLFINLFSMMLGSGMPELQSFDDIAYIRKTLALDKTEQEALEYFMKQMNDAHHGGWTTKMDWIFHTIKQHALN
Chain of Phosphatidylinositol 4,5-bisphosphate 3-kinase catalytic subunit gamma isoform (P48736 whole entry, canonical isoform): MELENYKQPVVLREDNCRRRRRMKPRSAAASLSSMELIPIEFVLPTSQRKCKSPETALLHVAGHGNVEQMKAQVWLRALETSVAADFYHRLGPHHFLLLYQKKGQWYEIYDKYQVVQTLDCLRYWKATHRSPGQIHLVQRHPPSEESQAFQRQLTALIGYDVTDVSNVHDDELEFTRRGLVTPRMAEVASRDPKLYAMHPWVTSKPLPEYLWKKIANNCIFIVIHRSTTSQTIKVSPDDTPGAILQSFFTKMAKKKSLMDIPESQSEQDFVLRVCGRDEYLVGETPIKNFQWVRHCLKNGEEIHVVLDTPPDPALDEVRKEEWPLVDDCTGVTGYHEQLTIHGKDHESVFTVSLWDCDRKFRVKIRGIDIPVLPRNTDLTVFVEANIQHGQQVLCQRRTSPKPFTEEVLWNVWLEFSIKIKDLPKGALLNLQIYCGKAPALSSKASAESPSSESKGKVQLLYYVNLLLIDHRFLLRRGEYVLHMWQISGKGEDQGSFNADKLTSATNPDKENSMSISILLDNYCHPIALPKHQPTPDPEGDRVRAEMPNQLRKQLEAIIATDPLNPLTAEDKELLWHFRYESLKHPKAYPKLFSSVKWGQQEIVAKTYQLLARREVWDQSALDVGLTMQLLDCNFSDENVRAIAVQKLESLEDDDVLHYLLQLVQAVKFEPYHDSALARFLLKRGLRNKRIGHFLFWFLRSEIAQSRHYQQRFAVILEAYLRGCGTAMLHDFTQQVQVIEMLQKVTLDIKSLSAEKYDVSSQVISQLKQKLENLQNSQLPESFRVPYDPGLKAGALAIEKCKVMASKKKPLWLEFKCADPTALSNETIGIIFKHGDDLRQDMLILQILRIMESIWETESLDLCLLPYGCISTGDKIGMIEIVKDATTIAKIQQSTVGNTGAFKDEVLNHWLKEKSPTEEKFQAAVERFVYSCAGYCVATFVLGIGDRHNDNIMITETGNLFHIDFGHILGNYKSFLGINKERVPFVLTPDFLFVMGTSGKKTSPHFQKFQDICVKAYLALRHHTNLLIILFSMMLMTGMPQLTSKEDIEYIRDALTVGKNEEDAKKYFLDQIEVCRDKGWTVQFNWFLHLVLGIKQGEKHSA

Cc1ccc([N+](=O)[O-])cc1S(=O)(=O)n1ccc(-c2c(C)nc3ccc(Br)cn23)n1
IC50 (A-375): 730 nM

C/C(=N\NS(=O)(=O)c1cc([N+](=O)[O-])ccc1C)c1cnc2ccc(Br)cn12
IC50 [1]: 17 nM
IC50 (A-375): 12000 nM

Cc1ccc([N+](=O)[O-])cc1S(=O)(=O)N/N=C/c1cnc2ccc(Br)cn12
IC50 [1]: 21 nM
IC50 (A-375): 9000 nM

C/C(=N\N(C)S(=O)(=O)c1cc([N+](=O)[O-])ccc1C)c1cnc2ccc(Br)cn12
IC50 [1]: 81 nM
IC50 (A-375): 20000 nM

C/C(=N\N(C)S(=O)(=O)c1cc([N+](=O)[O-])ccc1C)c1c(C)nc2ccc(Br)cn12
IC50 [1]: 170 nM

C/C(=N\NS(=O)(=O)c1cc([N+](=O)[O-])ccc1C)c1c(C)nc2ccc(Br)cn12
IC50 [1]: 400 nM

Cc1nc2ccccn2c1-c1ccn(S(=O)(=O)c2ccc(F)cc2)n1
IC50 (A-375): 23000 nM

Cc1ccc([N+](=O)[O-])cc1S(=O)(=O)N(C)/N=C/c1cnc2ccc(F)cn12
IC50 [1]: 5.3 nM
IC50 (A-375): 180 nM

CCOC(=O)c1ccc2ncc(/C=N/N(C)S(=O)(=O)c3cc([N+](=O)[O-])ccc3C)n2c1
IC50 [1]: 340 nM
IC50 (A-375): 9350 nM

Cc1ccc([N+](=O)[O-])cc1S(=O)(=O)N(C)/N=C/c1cnc2ccc(Cl)cn12
IC50 [1]: 0.77 nM
IC50 (A-375): 56 nM

Cc1ccc([N+](=O)[O-])cc1S(=O)(=O)N(C)/N=C/c1cnc2ccc(C(F)(F)F)cn12
IC50 [1]: 14 nM
IC50 (A-375): 90 nM

Cc1ccc([N+](=O)[O-])cc1S(=O)(=O)N(C)/N=C/c1cnc2ccc(C#N)cn12
IC50 [1]: 0.26 nM
IC50 (A-375): 33 nM

Cc1ccc([N+](=O)[O-])cc1S(=O)(=O)N(C)/N=C/c1cnc2ccc(Br)cn12.Cl
IC50 (A549): 69 nM
IC50 (MCF7 [2]): 19 nM
IC50 [3]: 40 nM
Activity (HeLa [4]): 62%
IC50 (MCF7 [5]): 39 nM
IC50 (HeLa [6]): 51 nM
IC50 (A-375): 58 nM
IC50 [7]: 100 nM

Cc1ccc([N+](=O)[O-])cc1S(=O)(=O)N(C)/N=C/c1cnc2ccc(C(N)=O)cn12
IC50 [1]: 780 nM
IC50 (A-375): 8960 nM

Cc1ccc2ncc(/C=N/N(C)S(=O)(=O)c3cc([N+](=O)[O-])ccc3C)n2c1
IC50 [1]: 6 nM
IC50 (A-375): 120 nM

O=c1cc(N2CCOCC2)oc2c(-c3ccccc3)cccc12 [LY-294002]
IC50 (A-375): 8400 nM
